Assay outcomes as filed in PubChem BioAssay.
Shown is part of a subset that was picked to be rich in hits.
KDM4C inh: blocks human GASC-1 (KDM4C) demethylase activity; inhibition, % at 12.5 µM; Q9H3R0; GST-KDM4C 2-372, H3K9me3 peptide, LANCE TR-FRET; actives 0.15% (n = 96,000); AID 720574;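 active = mean replicate inhibition above about 25%, with at least 55% of replicates also reaching it, limit read from the data, passing the limit was not always enough; inconclusive = only one of those two conditions met; inactive = neither condition met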
Target sequence (Q9H3R0 2-372 limits assumed): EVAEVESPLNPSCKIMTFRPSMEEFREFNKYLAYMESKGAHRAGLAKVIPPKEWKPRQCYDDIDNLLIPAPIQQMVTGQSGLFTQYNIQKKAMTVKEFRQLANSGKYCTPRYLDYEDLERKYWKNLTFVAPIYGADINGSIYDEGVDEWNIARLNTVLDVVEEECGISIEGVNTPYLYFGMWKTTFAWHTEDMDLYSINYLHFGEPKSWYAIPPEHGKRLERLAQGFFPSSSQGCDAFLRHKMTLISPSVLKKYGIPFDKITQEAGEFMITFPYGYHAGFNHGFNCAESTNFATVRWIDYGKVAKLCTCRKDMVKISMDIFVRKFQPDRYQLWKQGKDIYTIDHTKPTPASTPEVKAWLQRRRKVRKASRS
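material = GST-tagged GASC-1 (JMJD2C) catalytic fragment, aa 2-372 | amount = enzyme final amount 10 nM | medium = HEPES buffer, pH 7.5, plus ascorbate | also added = H3K9me3 peptide substrate, Fe(II), 2-oxoglutarate | dosing = single dose | times = 30 min demethylation and 1 h detection at room temperature | detection = LANCE TR-FRET | read-out basis = Fall in 671/618 emission ratio as inhibition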
IDH1 mut inh: blocks human IDH1 R132H reductase activity; diaphorase/resazurin fluorescence, 60 min; actives 0.18% (n = 70,000); AID 624101; inhibition, % at 10 µM; O75874; in the data active = inhibition above about 34%; inconclusive = no clear call, values can overlap the other calls; inactive = below about 11%;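 also: 0% = DMSO and 100% = no enzyme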
T cruzi growth-1: blocks T. cruzi growth in NIH3T3 culture; T. cruzi beta-gal in NIH3T3, GalScreen luminescence, 90 h; inhibition, % at 8.34 µM; actives 5.9% (n = 77,000);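 active = mean inhibition above about 93%, with at least 55% of replicates each passing it, limit read from the data, passing the limit was not always enough; inconclusive = only one of those two conditions holds; inactive = neither condition holds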
T cruzi growth-2: inhibitors of T. cruzi proliferation. actives 72% (n = 5,600). shares compounds with T cruzi growth-1. inhibition, % at 8.35 µM. T. cruzi beta-gal in NIH3T3, GalScreen luminescence, 90 h;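 active = mean replicate inhibition above about 95% and at least 55% of replicates individually reaching it, limit read from the data; inconclusive = only one of the two criteria is met; inactive = neither criterion is met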
T cruzi growth-3: inhibitors of T. cruzi proliferation | shares compounds with T cruzi growth-1 | T. cruzi beta-gal in NIH3T3, GalScreen luminescence, 90 h | inhibition, % at 2.09 µM | actives 21% (n = 5,600);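 active = mean inhibition above about 95%, with at least 55% of replicates also reaching it, limit read from the data; inconclusive = meets just one of the two conditions; inactive = meets neither condition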;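 also: plate controls were neutral control median for no effect and positive control median for full effect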
NIH3T3 tox: cytotoxicity in mouse NIH/3T3 fibroblasts; NIH/3T3 viability, CellTiter-Glo ATP luminescence, 90 h; cytotoxicity (signal decrease), % at 8.35 µM; actives 14% (n = 5,600); shares compounds with T cruzi growth-1;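 active = mean signal decrease across replicates above about 35% based on untreated-well scatter, with enough replicates individually passing, limit read from the data; inconclusive = no rule stated though some were filed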;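 also: 0% = median of neutral control wells and 100% = median of positive control wells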
NIH3T3 tox 2: cytotoxicity in mouse NIH/3T3 fibroblasts; shares compounds with T cruzi growth-1; NIH/3T3 viability, CellTiter-Glo ATP luminescence, 90 h; inhibition, % at 24.9 µM; actives 56% (n = 5,600); AID 651744;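 active = mean loss of cell viability signal at or above a set limit, and enough replicates individually reaching it; inconclusive = meets only the mean limit or only the replicate share; inactive = meets neither condition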;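 also: 0% = median of neutral control wells and 100% = median of positive control wells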
An asterisk follows results filed as active; ? = inconclusive; . = no result given.

SMILES	KDM4C inh	IDH1 mut inh	T cruzi growth-1	T cruzi growth-2	T cruzi growth-3	NIH3T3 tox	NIH3T3 tox 2
Cn1c(SCC(=O)Nc2sc3c(c2C#N)CCCC3)nnc1-c1ccc(Cl)cc1Cl	.	0	.	.	.	.	.
CN1C(=O)c2cc(NC(=O)Cc3cccs3)ccc2OC[C@H]2O[C@@H](CC(=O)N[C@H]3CCN(Cc4ccccc4)C3)CC[C@@H]21	1	.	52	.	.	.	.
C[C@@H](O)C#Cc1ccc2c(c1)O[C@@H](CN(C)CC1CC1)[C@@H](C)CN([C@@H](C)CO)S2(=O)=O	-1	.	-53	.	.	.	.
CC(NS(=O)(=O)c1ccc(Cl)cc1)C(=O)Nc1cccc2ccccc12 (centres undefined)	.	1	.	.	.	.	.
O=C(O)CCC/C=C/CC1COC(C(F)(F)F)OC1c1ccccc1O (centres undefined)	.	1	.	.	.	.	.
C[C@@H]1CN([C@@H](C)CO)C(=O)c2c(c3ccccc3n2C)-c2ccccc2CO[C@@H]1CN(C)CC1CC1	4	-6	16	.	.	.	.
COc1ccc2nc(SCC(=O)NC3CCCC3)[nH]c2c1	.	0	.	.	.	.	.
C[C@@H]1CN([C@H](C)CO)C(=O)c2cc(/C=C/c3ccccc3)cnc2O[C@@H]1CN(C)Cc1ccccc1F	-2	3	116*	92	58	-1	35*
CO[C@H]1CN(C)C(=O)c2ccc(NS(C)(=O)=O)cc2OC[C@H](C)N(C(=O)C2CC2)C[C@@H]1C	1	0	.	.	.	.	.
COc1cccc(-c2ccc3c(c2)[C@H]2[C@H](CCN2C(=O)Cc2ccncc2)[C@H](CO)N3)c1	-2	.	104*	95	62	4	15
Cc1nc2nc[nH]n2c(=O)c1NS(=O)(=O)c1ccc2c(c1)CCCC2	.	2	.	.	.	.	.
CC(C)(C)c1cc(-c2csc(-c3ccno3)n2)cc(C(C)(C)C)c1O	.	0	.	.	.	.	.
COc1ccc(S(=O)(=O)Nc2ccc3c(c2)C(=O)N([C@H](C)CO)C[C@H](C)[C@H](CN(C)C(=O)Nc2ccc(C(F)(F)F)cc2)OCCCC[C@@H](C)O3)cc1	1	0	108*	104*	58	21	?
COc1ccc(-c2ccc([C@H]3[C@@H](C#N)N(C(=O)C4CC4)[C@@H]3CO)cc2)cc1	-4	.	106*	61	56	-7	37*
COc1ccc(NC(=O)Nc2ccc3c(c2)CC(=O)N([C@@H](C)CO)C[C@@H](C)[C@H](CN(C)CC2CCCCC2)O3)cc1	0	1	120*	99*	39	12	104*
C[C@H](CO)N1C[C@H](C)[C@@H](CN(C)C(=O)Nc2ccc(F)cc2)Oc2c(NC(=O)Nc3cccc4ccccc34)cccc2C1=O	1	-1	92	.	.	.	.
CCc1cnc(N2[C@H](C#N)[C@H](c3ccc(C#Cc4ccccc4F)cc3)[C@H]2CO)s1	0	.	100*	91	106*	-9	95*
O=C(CN1CCOCC1)N1CCCCN2[C@H](CO)[C@H](c3ccc(C#Cc4ccccc4F)cc3)[C@@H]2C1	1	.	106*	101*	58	45*	76*
COc1ccc(S(=O)(=O)Nc2ccc3c(c2)C(=O)N([C@H](C)CO)C[C@@H](C)[C@H](CN(C)C(=O)Nc2ccccc2)OCCCC[C@@H](C)O3)cc1	-2	.	67	.	.	.	.
COc1cc([C@@H](O)[C@@H](CO[C@@H]2O[C@H](CO)[C@@H](O)[C@H](O)[C@H]2O)Oc2ccc(/C=C/CO)cc2OC)ccc1O	.	0	.	.	.	.	.
COc1ccc(-c2nn(C)c(=O)c3ccccc23)cc1NC(=O)COc1cccc(C)c1	.	0	.	.	.	.	.
Cc1cccc(-c2ccc([C@H]3[C@H]4CN(C(=O)c5cccnc5)CCCCN4[C@H]3CO)cc2)c1	2	.	109*	?	27	12	26*
C[C@H]1O[C@@H](O[C@H]2C[C@H]3C(=O)C[C@]4(C)C(=CCC5[C@@]6(C)CC[C@H](O[C@@H]7OC[C@@H](O)[C@H](O)[C@H]7O)[C@@](C)(C=O)C6CC[C@]54C)[C@@H]3CC2(C)C)[C@H](O)[C@@H](O)[C@@H]1O[C@@H]1O[C@H](C(=O)O)[C@@H](O)[C@H](O)[C@H]1O (some centres undefined)	.	0	.	.	.	.	.
